Data set [1] deals with CMV AD169IE2-YFP. The experiment in a line: in vitro. The following applies: MRC5 cells; for Selective Ratio (CC50/EC50) / selectivity ratio: AD169IE2-YFP; for selectivity ratio: human, Selective Ratio (CC50/EC50). It counts as cell-based, Human cytomegalovirus.
The test system of data set [2] is MRC5 cells. Nature of the data set: CC50 / cell viability by NucGreen staining, MRC5 cells. In kind it is cell-based, Human. The following applies: MRC5 cells, 0-5μM, 19 hours, NucGreen.
The test system of data set [3] is CMV AD169IE2-YFP. Nature of the data set: High-content screen, IE2-YFP nuclear fluorescence in infected MRC5 cells. In kind it is cell-based, Human cytomegalovirus. As to conditions: for activity at 5.6 µM: Human betaherpesvirus 5, MRC5, 16 h, read-out: YFP Intensity (%); for reduction of YFP intensity: primary screen, screening dose (5μM printed elsewhere in the source).

The nature of data set [4]: CC50 / cell viability by NucGreen staining, MRC5 cells. In kind it is cell-based, Human. As to conditions: human.
In a further data set the test system is CMV AD169. The experiment in a line: Immunoblot of viral early protein US11 in infected MRC5 cells. It counts as cell-based, Human cytomegalovirus. As to conditions: MRC5, AD169-WT MOI 3, 20 hpi; for US11 protein level in infected cells: 50 or 500nM of respective compound. The essentials:
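MRC5 cells were pretreated 1 h at 37 °C with test compound or 0.1% DMSO, infected with wild-type AD169 (MOI 3), then washed once with DMEM before analysis.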
(In western blotting, separated proteins are transferred to a membrane and probed.)

In another data set the test system is CMV. The experiment in a line: Addition of compound after infection. In kind it is cell-based, Human cytomegalovirus. The following applies: added up to 4hpi, data not shown.
In a further data set the test system is CMV TB40/EFLAG-YFP. Nature of the data set: EC50 of convallatoxin, clinical strain reporter virus in ARPE-19 cells. In kind it is cell-based, Human cytomegalovirus. As to conditions: Human betaherpesvirus 5, ARPE-19. The essentials:
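ARPE-19 cells, 10,000/well in 96-well plates, got DMEM with test compound (0-10 nM) the next day, in sextuplicate. They were then infected with TB40/E FLAG-YFP (US28 replaced by FLAG-YFP; MOI 20). YFP+ cells were counted at 120 hpi on an Acumen eX3 cytometer, with positive meaning above 2 SD of background. % infection was set against DMSO-treated cells; EC50 came from a three-parameter log(inhibitor)-response fit of mean values.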

The nature of data set [5]: Cell viability by NucGreen staining, ARPE-19 cells. As to conditions: human. In kind it is cell-based. The essentials:
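ARPE-19 cells, 10,000/well in 96-well plates, were exposed next day to test compound in DMEM, in sextuplicate. After 19 h, NucGreen dead-cell stain went into three of six wells per condition for 10 min at RT. Total cells were counted by fixing with 4% paraformaldehyde and adding NucGreen for 10 min. Signal was read on a fluorescent plate reader, and % viability was taken from NucGreen-positive counts of treated versus total cells.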

Data set [6] has as its system CMV AD169IE2-YFP. Nature of the data set: Multi-cycle infection study, YFP+ cells under long-term convallatoxin treatment. It counts as cell-based, Human cytomegalovirus. The essentials: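 MRC5 cells, 10,000/well in 96-well plates, received DMEM with test compound (0, 5, 10 or 50 nM) in sextuplicate. In one plate this was followed immediately by AD169 IE2-YFP infection (MOI 0.5) or medium alone. In the other, cells were infected (MOI 0.5) or mock-infected for 36 h before compound-containing medium was added. IE2-YFP-positive cells were read on a fluorescent plate reader up to 168 hpi.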

Data set [7] in a line: Cell viability under prolonged treatment, uninfected MRC5 fibroblasts, NucGreen. As to conditions: human, uninfected MRC5 fibroblasts. It counts as cell-based, Human. Put shortly:
(§1)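 Uninfected MRC5 fibroblasts, 10,000/well in 96-well plates, were kept in DMEM with test compound (0, 5, 10 or 50 nM) in sextuplicate for up to 168 h. NucGreen dead-cell staining was read on a fluorescent plate reader. Percent viability used the total cell number of DMSO-treated wells as 100%, plotted at 72, 120 and 168 hpi.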

Data set [8] concerns MRC5 cells. The data set is described as above. In kind it is cell-based, Human. As to conditions: 5nM, throughout the timecourse (up to 168 hours). The essentials: as §1
Data set [9] concerns CMV AD169IE2-YFP. In kind it is cell-based, Human cytomegalovirus. The following applies: MRC5, MOI 0.5, compound present until 24 hpi.

Consider 16 molecules from PMC4324837 (Antiviral research, 2014).

Counter-ions that a name gives are not always drawn. Numbered stars: 1 amine (or outer) side, 2 acyl side, 3 side chain; on linkers, the order of the positions; unused ones are H or OH. Bridge positions count the residues as written; N and C are the ends. Square brackets hold non-standard residues; d marks the D form. Peptide text beside a SMILES is read from it. I, II: the chains in the order shown. Actinocin(9to1) = Cc1c2oc3c(C)ccc(C(=O)[*:1])c3nc-2c(C(=O)[*:2])c(N)c1=O; NMeV = CN[C@H](C(=O)O)C(C)C; Sar = CNCC(=O)O Bounds are passed on as bounds.

As a reminder, the CC50 is the concentration at which the toxic effect on the cells reaches its halfway point. As usually defined, the EC50 is the concentration giving half of the maximal effect. Broadly, the viability is a per cent measure of how many cells are alive, often set against a control. Read a low viability as a greater loss of cells.

For `COc1cc(C2c3cc4c(cc3C(O)C3COC(=O)C23)OCO4)cc(OC)c1O` (stereo not drawn) [4′-demethyl-epipodophyllotoxin], the “Selective Ratio (CC50/EC50)” value in the data set with CMV AD169IE2-YFP [1] was >1.5. Further, the CC50 in the data set on MRC5 cells [2] is > 5 µM.
For the molecule `Cc1c2oc3c(C)ccc(C(=O)N[C@@H]4C(=O)N[C@H](C(C)C)C(=O)N5CCC[C@H]5C(=O)N(C)CC(=O)N(C)[C@@H](C(C)C)C(=O)O[C@@H]4C)c3nc-2c(C(=O)N[C@@H]2C(=O)N[C@H](C(C)C)C(=O)N3CCC[C@H]3C(=O)N(C)CC(=O)N(C)[C@@H](C(C)C)C(=O)O[C@@H]2C)c(N)c1=O` [Actinomycin D] (I: T[dV]P[Sar][NMeV] / II: T[dV]P[Sar][NMeV]; ester I:1-I:C, II:1-II:C; linker I:N-II:N via Actinocin(9to1)), the activity at 5.6 µM with CMV AD169IE2-YFP [3] was 5.8 ± 0.11%.
For `COc1ccc(C[C@H]2NC[C@H](O)[C@H]2OC(C)=O)cc1` [Anisomycin], the EC50 in the data set on CMV AD169IE2-YFP [1] (MOI 3, 1 h pretreatment, 0-5μM, 18 hpi) worked out at 0.17 µM.
In the case of `CC(=O)O[C@@H]1C[C@@]2(C)[C@H](c3ccoc3)C[C@H]3O[C@]32[C@]2(C)C(=O)C(O)=C3C(C)(C)C(=O)C=C[C@]3(C)[C@@H]12` [Anthothecol], in the data set with CMV AD169IE2-YFP [3], the activity at 5.6 µM was 27.5 ± 0.55%. The “Selective Ratio (CC50/EC50)” value is on record as 0.4 in the data set on CMV AD169IE2-YFP [1] and < 30 in the data set with CMV AD169IE2-YFP [1] (listed as anthothecol). The CC50 at 19 h in data set [4] came out at 0.7 µM.
Take `COc1cc2c(c(OC)c1OC)-c1ccc(OC)c(=O)cc1[C@@H](NC(C)=O)CC2` [Colchicine]: the activity at 5.6 µM with CMV AD169IE2-YFP [3] is 17.3 ± 0.34%. The CC50 at 19 h in data set [4] was > 5 µM. Moreover, the “US11 protein level in infected cells” value in the data set on CMV AD169 is recorded as “lower levels of US11”. For the same molecule, the “effect on infection when added after infection” value in the data set with CMV is on record as “reduced infection”.
Regarding `C[C@@H]1O[C@@H](O[C@H]2CC[C@]3(C=O)[C@H]4CC[C@]5(C)[C@@H](C6=CC(=O)OC6)CC[C@]5(O)[C@@H]4CC[C@]3(O)C2)[C@H](O)[C@H](O)[C@H]1O` [Convallatoxin], the activity at 5.6 µM in the data set on CMV AD169IE2-YFP [3] stood at 27.8 ± 0.87%. Besides, the selectivity ratio in the data set with CMV AD169IE2-YFP [1] was > 454. In [4], the CC50 at 19 h was > 5 µM and the viability at 19 h, 5 µM came out at 100%. In addition, the EC50 with CMV TB40/EFLAG-YFP was 0.0001 µM. The viability at 19 h, 10 nM in [5] was ~80%. Also, the “US11 protein level in infected cells” value in the data set on CMV AD169 was “lower levels of US11”. Also, the US11 expression entry in the data set on CMV AD169 (convallatoxin 5-50nM (all concentrations)) is “blocked the expression of US11 at all concentrations”. Also, in the data set with CMV AD169IE2-YFP [6] (5nM, added at 0hpi, by 100hpi), the “fluorescent expression relative to DMSO-treated cells” value is “approximately half”. Further, the “number of YFP+ cells compared to DMSO” value in the data set with CMV AD169IE2-YFP [6] (MRC5, MOI 0.5, 5, 10 or 50nM added simultaneously with virus (0hpi)) was “reduced the number of YFP+ cells in a dose-dependent manner”. The “number of YFP+ cells” value with CMV AD169IE2-YFP [6] (MRC5, MOI 0.5, treatment of infected cells at 36hpi) is “significant decrease of YFP+ cells”. Moreover, in [7], the viability at 120 h, 0.01 µM was 79%; the viability at 120 h, 0.05 µM came to 61%; the viability at 168 h, 0.01 µM turned out to be 91%; the viability at 168 h, 0.05 µM was 82%. For the same molecule, the “effect on cell viability” value in the data set with MRC5 cells [8] is listed as “no detectable effect”. The “YFP fluorescence (% infection vs DMSO)” value in the data set with CMV AD169IE2-YFP [9] (followed 9 days, ganciclovir 12μM) is on record as “significant decrease in fluorescence”. Moreover, the “decrease in virus titer compared to ganciclovir treatment” value with CMV AD169IE2-YFP [9] (plaque assay of supernatants) is ~10 fold.
Regarding `C[C@@H]1C[C@@H]([C@H](O)CC2CC(=O)NC(=O)C2)C(=O)[C@@H](C)C1` [Cycloheximide], the activity at 5.6 µM in the data set on CMV AD169IE2-YFP [3] came out at 11.2 ± 1.8%.
Turning to `COc1ccc2c(c1OC)C(=O)O[C@@H]2[C@H]1c2c(cc3c(c2OC)OCO3)CCN1C` [Noscapine], the activity at 5.6 µM in the data set on CMV AD169IE2-YFP [3] turned out to be 106%.
As to `COc1cc([C@@H]2c3cc4c(cc3[C@H](O)[C@H]3COC(=O)[C@H]23)OCO4)cc(OC)c1OC` [Podofilox], the activity at 5.6 µM in the data set with CMV AD169IE2-YFP [3] stood at 14.5 ± 0.31%. The selectivity ratio in the data set on CMV AD169IE2-YFP [1] is > 192. In addition, in data set [4] (MRC5 cells), the 50% cytotoxic concentration (CC50) at 19 h was > 5 µM. The “US11 protein level in infected cells” value with CMV AD169 is “lower levels of US11”.
Consider `CN(C)C(=S)SSC(=S)N(C)C` [Thiram], for which the activity at 5.6 µM in the data set with CMV AD169IE2-YFP [3] worked out at 14 ± 0.29%. Besides, the “Selective Ratio (CC50/EC50)” value is <0.4 with CMV AD169IE2-YFP [1] and < 30 with CMV AD169IE2-YFP [1] (listed as thiram). In [4] (MRC5 cells), this molecule returned a CC50 at 19 h of 2.2 µM.
Take `CC[C@]1(O)C[C@@H]2CN(CCc3c([nH]c4ccccc34)[C@@](C(=O)OC)(c3cc4c(cc3OC)N(C)[C@H]3[C@@](O)(C(=O)OC)[C@H](OC(C)=O)[C@]5(CC)C=CCN6CC[C@]43[C@@H]65)C2)C1` [Vinblastine sulfate]: the activity at 5.6 µM with CMV AD169IE2-YFP [3] was 24.2 ± 0.48%.
Turning to `CC[C@]1(O)C[C@H]2CN(CCc3c([nH]c4ccccc34)[C@@](C(=O)OC)(c3cc4c(cc3OC)N(C=O)[C@H]3[C@@](O)(C(=O)OC)[C@H](OC(C)=O)[C@]5(CC)C=CCN6CC[C@]43[C@@H]65)C2)C1` [Vincristine sulfate], in the data set on CMV AD169IE2-YFP [3], the activity at 5.6 µM stood at 26.6 ± 0.53%. The “Selective Ratio (CC50/EC50)” value in the data set on CMV AD169IE2-YFP [1] was 3.4. Moreover, the CC50 at 19 h in [4] was determined as 0.04 µM.
`CC[C@H]1CN2CCc3cc(OC)c(OC)cc3[C@@H]2C[C@@H]1C[C@H]1NCCc2cc(OC)c(OC)cc21` [emetine]: the “reduction of YFP intensity” value with CMV AD169IE2-YFP [3] amounted to 41%.
Still for that read-out and setting: the result for `C[C@@H]1O[C@@H](O[C@H]2C[C@@H](O)[C@]3(CO)[C@H]4[C@H](O)C[C@]5(C)[C@@H](C6=CC(=O)OC6)CC[C@]5(O)[C@@H]4CC[C@]3(O)C2)[C@H](O)[C@H](O)[C@H]1O` [ouabain] reads ≤ 70%; that for `CO[C@H]1[C@H](O)[C@H](O[C@H]2CC[C@@]3(C=O)[C@H](CC[C@@H]4[C@@H]3CC[C@]3(C)[C@@H](C5=CC(=O)OC5)CC[C@]43O)C2)O[C@@H](C)[C@@H]1O` [peruvoside], ≤ 70%.
Turning to `COc1cc([C@@H]2c3cc4c(c(O)c3C[C@H]3COC(=O)[C@@H]32)OCO4)cc(OC)c1OC` [β-peltatin], the activity at 5.6 µM in the data set with CMV AD169IE2-YFP [3] worked out at 20.5 ± 0.41%.
